Consider 13 molecules from ChEMBL document CHEMBL3351434, “Synthesis of novel chromeno-annulated cis-fused pyrano[3,4-c]benzopyran and naphtho pyran derivatives via domino aldol-type/hetero Diels-Alder reaction and their cytotoxicity evaluation” (Bioorg Med Chem Lett, 2014).

One data set relates to MDA-MB-231. In words: Cytotoxicity against human MDA-MB-231 cells by MTT assay. It is filed as functional, cell-based. On the technique in general: Formazan colour is commonly taken as a measure of viable cells.
For a further data set, the system named is HeLa. In words: Cytotoxicity against human HeLa cells by MTT assay. The data set is classed as functional, cell-based.
For the next data set, the system named is MCF7. Description: Cytotoxicity against human MCF7 cells by MTT assay. The data set is classed as functional, cell-based.
The subject of the next data set is A549. In words: Cytotoxicity against human A549 cells by MTT assay. It is filed as functional, cell-based.
Data set [1] is described as follows: Cytotoxicity against HEK cells by MTT assay. The data set is classed as cell-based. Conditions: human, hek293. The method, boiled down:
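Cells were HEK293, a line derived from normal human embryonic kidney, used as the non-cancer counter-screen. Viability was read by MTT following a previously reported protocol.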

Molecules are shown by their SMILES. Bounds are passed on as bounds.

By IC50 is commonly meant the concentration at which inhibition is half-maximal. Low values mean higher potency, high ones lower potency. `CCC(=O)c1ccc2c(c1O)[C@@H]1c3c(ccc4c(=O)c(-c5ccccc5)c(C)oc34)OC[C@@H]1C(C)(C)O2`: the IC50 was found to be 6.15 µM with MDA-MB-231, 18.2 µM with HeLa, 20.5 µM in the data set with MCF7 and 19.3 µM in the data set with A549. Further, the Activity result in data set [1] is recorded as “Non-toxic”.

Turning to `CCC(=O)c1ccc2c(c1O)[C@@H]1c3c(ccc4c(=O)c(C)c(C)oc34)OC[C@@H]1C(C)(C)O2`, the IC50 with MDA-MB-231, in the data set with HeLa, in the data set with MCF7 and in the data set on A549 was greater than 100 µM each time.

For the molecule `CC(=O)c1ccc2c(c1O)[C@@H]1c3c(ccc4c(=O)c(C)c(C)oc34)OC[C@@H]1C(C)(C)O2`, the IC50 in the data set with MDA-MB-231, with HeLa, in the data set on MCF7 and in the data set on A549 was greater than 100 µM in each case.

`Cc1oc2c3c(ccc2c(=O)c1C)OC[C@H]1[C@@H]3c2c(ccc(C(=O)Cc3ccccc3)c2O)OC1(C)C`: the IC50 in the data set on MDA-MB-231, in the data set on HeLa, in the data set on MCF7 and with A549 was greater than 100 µM each time.

As to `Cc1oc2c3c(ccc2c(=O)c1C)OC[C@H]1[C@@H]3c2c(ccc(C(=O)c3ccccc3)c2O)OC1(C)C`, the IC50 in the data set on MDA-MB-231, with HeLa, in the data set on MCF7 and with A549 was greater than 100 µM each time.

In the case of `CCC(=O)c1ccc2c(c1O)[C@H]1c3c(ccc4c(=O)c(C)coc34)OC[C@H]1C(C)(C)O2`, the IC50 in the data set with MDA-MB-231, with HeLa, in the data set on MCF7 and in the data set on A549 was greater than 100 µM in each case.

As to `CC(=O)c1ccc2c(c1O)[C@H]1c3c(ccc4c(=O)c(C)coc34)OC[C@H]1C(C)(C)O2`, the IC50 in the data set with MDA-MB-231, in the data set with HeLa, with MCF7 and in the data set on A549 was greater than 100 µM throughout.

As to `Cc1coc2c3c(ccc2c1=O)OC[C@H]1[C@@H]3c2c(ccc(C(=O)Cc3ccccc3)c2O)OC1(C)C`, the IC50 in the data set on MDA-MB-231, in the data set on HeLa, in the data set on MCF7 and in the data set with A549 was greater than 100 µM throughout.

Turning to `Cc1coc2c3c(ccc2c1=O)OC[C@H]1[C@@H]3c2c(ccc(C(=O)c3ccccc3)c2O)OC1(C)C`, the IC50 in the data set on MDA-MB-231 came out at 5.68 µM; with HeLa, 1.5 µM; with MCF7 it was 6.24 µM; in the data set on A549 it was 17 µM. Moreover, the Activity entry in data set [1] was “Non-toxic”.

In the case of `CC(=O)c1ccc2c(c1O)[C@@H]1c3c(ccc4c(=O)c(-c5ccccc5)c(C)oc34)OC[C@@H]1C(C)(C)O2`, the IC50 in the data set with MDA-MB-231 stood at 46.8 µM; in the data set on HeLa it was 4.81 µM; in the data set on MCF7, 11.2 µM; with A549 it was 2.53 µM. For the same molecule, the Activity result in data set [1] is given as “Non-toxic”.

Regarding `Cc1oc2c3c(ccc2c(=O)c1C)OC[C@H]1[C@@H]3c2ccc3ccccc3c2OC1(C)C`, the IC50 in the data set on MDA-MB-231, in the data set on HeLa, in the data set on MCF7 and in the data set on A549 was greater than 100 µM in each case.

Consider `Cc1coc2c3c(ccc2c1=O)OC[C@H]1[C@@H]3c2ccc3ccccc3c2OC1(C)C`, for which the IC50 in the data set on MDA-MB-231, in the data set with HeLa, in the data set on MCF7 and in the data set with A549 was greater than 100 µM in each case.

Take `COc1cccc2c1C(=O)c1c(O)c3c(c(O)c1C2=O)C[C@@](O)(C(=O)CO)C[C@@H]3O[C@H]1C[C@H](N)[C@H](O)[C@H](C)O1` [DOXORUBICIN]: the IC50 with MDA-MB-231 worked out at 0.5 µM; with MCF7 it was 1.05 µM.
